Results taken from ChEMBL document CHEMBL3085701, “Optimization of novel indole-2-carboxamide inhibitors of neurotropic alphavirus replication” (J Med Chem, 2013).

Tested on: Western equine encephalitis virus
Assay: Antiviral activity against Western equine encephalomyelitis virus infected in human BE(2)-C cells assessed as reduction of viral titer at 25 uM after 24 hrs by plaque reduction assay (reference value: 25.7 +/- 5.2 x 10^6 pfu/ml)
Assay type: functional
Conditions: not given

SMILES	Activity
C[C@@H](NC(=O)C1CCN(C(=O)c2cc3ccccc3n2Cc2ccc(Cl)cc2)CC1)c1ccccc1	8.8 ×10⁶ PFU/ml
O=C(NCCc1ccncc1)C1CCN(C(=O)c2cc3ccccc3n2Cc2ccc(Cl)cc2)CC1	0.5 ×10⁶ PFU/ml
CC(NC(=O)C1CCN(C(=O)c2cc3ccccc3n2Cc2ccc(Cl)cc2)CC1)c1ccncc1 (racemic)	0.7 ×10⁶ PFU/ml
NC(=O)c1ncn([C@@H]2O[C@H](CO)[C@@H](O)[C@H]2O)n1 [RIBAVIRIN]	9.3 ×10⁶ PFU/ml

Tested on: not listed separately
Assay: Half life in Balb-C mouse liver microsomes
Assay type: ADME, Microsome
Conditions: not given
Summary of the method: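 Compound incubated with Balb-C mouse liver microsomes, and half-life determined for oxidative metabolism. Values are means of ≥2 independent incubations.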

SMILES	t1/2
O=C(NCCc1ccncc1)C1CCN(C(=O)c2cc3ccccc3n2Cc2ccccc2)CC1	77.9 min
O=C(NCCc1ccncc1)C1CCN(C(=O)c2cc3ccncc3n2Cc2ccc(Cl)cc2)CC1	9.1 min
O=C(NCCc1ccncc1)C1CCN(C(=O)c2nc3ccccc3n2Cc2ccc(Cl)cc2)CC1	43 min
C[C@@H](NC(=O)C1CCN(C(=O)c2cc3ccccc3n2Cc2ccc(Cl)cc2)CC1)c1ccccc1	2.1 min
C[C@@H](NC(=O)C1CCN(C(=O)c2cc3ccccc3n2Cc2ccc(Cl)cc2)CC1)c1ccncc1	23.4 min
O=C(NCCc1ccncc1)C1CCN(C(=O)c2cc3ccccc3n2Cc2ccc(Cl)cc2)CC1	11.5 min
O=C(NCCn1ccnc1)C1CCN(C(=O)c2cc3ccccc3n2Cc2ccc(Cl)cc2)CC1	14.3 min

Tested on: not listed separately
Assay: Plasma concentration in C57BL/6 mouse at 30 mg/kg, ip after 2 hrs
Assay type: ADME, organism-based
Parameters: dose 30 mg/kg, route intraperitoneal
Conditions: not given
Summary of the method: (§1)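 C57BL/6 female mice given a single IP injection of compound in 2% sterile DMSO/PBS, at the stated dose. Duplicate mice per time point. Blood taken by cardiac puncture into EDTA and plasma separated. Cerebrum harvested after PBS perfusion and flash-frozen. Drug quantified by LC/MS/MS as ng/mL plasma or ng/g brain.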

SMILES	concentration at 2 h
C[C@@H](NC(=O)C1CCN(C(=O)c2cc3ccccc3n2Cc2ccc(Cl)cc2)CC1)c1ccccc1	30 ng/mL
O=C(NCCc1ccncc1)C1CCN(C(=O)c2cc3ccccc3n2Cc2ccc(Cl)cc2)CC1	79 ng/mL

Tested on: Brain
Assay: Drug level in C57BL/6 mouse brain at 30 mg/kg, ip after 2 hrs
Assay type: ADME, organism-based
Parameters: dose 30 mg/kg, route intraperitoneal
Conditions: in vivo, BLD = below limit of detection
Summary of the method: (§2)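 Female C57BL/6 mice were given a single IP dose in 2% sterile DMSO/PBS. At each time point, duplicate mice had blood taken by cardiac puncture. They were then perfused with PBS, and the cerebrum was harvested and flash frozen on dry ice. Brain drug levels were quantified by LC/MS/MS and reported as ng/g; BLQ means below the limit of quantitation.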

SMILES	Drug uptake
C[C@@H](NC(=O)C1CCN(C(=O)c2cc3ccccc3n2Cc2ccc(Cl)cc2)CC1)c1ccccc1	BLD
O=C(NCCc1ccncc1)C1CCN(C(=O)c2cc3ccccc3n2Cc2ccc(Cl)cc2)CC1	BLD

Tested on: Western equine encephalitis virus
Assay: Antiviral activity against Western equine encephalomyelitis virus infected in human BE(2)-C cells assessed as inhibition of viral RNA replication after 18 to 20 hrs by luciferase reporter gene assay
Assay type: functional, cell-based
Conditions: not given

SMILES	IC50
O=C(NCc1ccncc1)C1CCN(C(=O)c2cc3ccccc3n2Cc2ccc(Cl)cc2)CC1	6.8 µM
O=C(NCCc1ccncc1)C1CCN(C(=O)NCCc2ccc(Cl)cc2)CC1	40.9 µM
O=C(NCCc1ccncc1)C1CCN(C(=O)c2cc3ccccc3n2Cc2ccccc2)CC1	1.6 µM
O=C(NCCc1ccncc1)C1CCN(C(=O)c2cc3ccncc3n2Cc2ccc(Cl)cc2)CC1	4.4 µM
O=C(NCCc1ccncc1)C1CCN(C(=O)c2nc3ccccc3n2Cc2ccc(Cl)cc2)CC1	4.1 µM
C[C@@H](NC(=O)C1CCN(C(=O)c2cc3ccccc3n2Cc2ccc(Cl)cc2)CC1)c1ccccc1	6.5 µM
C[C@@H](NC(=O)C1CCN(C(=O)c2cc3ccccc3n2Cc2ccc(Cl)cc2)CC1)c1ccncc1	0.6 µM
O=C(NCCc1ccncc1)C1CCN(C(=O)c2cc3ccccc3n2Cc2ccc(Cl)cc2)CC1	0.5 µM
O=C(NCCn1ccnc1)C1CCN(C(=O)c2cc3ccccc3n2Cc2ccc(Cl)cc2)CC1	4.9 µM
CC(NC(=O)C1CCN(C(=O)c2cc3ccccc3n2Cc2ccc(Cl)cc2)CC1)c1ccncc1 (racemic)	2.4 µM
NC(=O)c1ncn([C@@H]2O[C@H](CO)[C@@H](O)[C@H]2O)n1 [RIBAVIRIN]	16 µM

Tested on: not listed separately
Assay: Cytotoxicity against human BE(2)-C cells after 18 to 20 hrs by MTT assay
Assay type: cell-based
Conditions: BE(2)-C cells

SMILES	CC50
O=C(NCc1ccncc1)C1CCN(C(=O)c2cc3ccccc3n2Cc2ccc(Cl)cc2)CC1	> 100 µM
O=C(NCCc1ccncc1)C1CCN(C(=O)NCCc2ccc(Cl)cc2)CC1	> 100 µM
C[C@@H](NC(=O)C1CCN(C(=O)c2cc3ccccc3n2Cc2ccc(Cl)cc2)CC1)c1ccccc1	> 100 µM

Same assay, conditions: be(2)-c

SMILES	CC50
O=C(NCCc1ccncc1)C1CCN(C(=O)c2cc3ccccc3n2Cc2ccccc2)CC1	45.6 µM
O=C(NCCc1ccncc1)C1CCN(C(=O)c2cc3ccncc3n2Cc2ccc(Cl)cc2)CC1	77.1 µM
O=C(NCCc1ccncc1)C1CCN(C(=O)c2nc3ccccc3n2Cc2ccc(Cl)cc2)CC1	74.6 µM
C[C@@H](NC(=O)C1CCN(C(=O)c2cc3ccccc3n2Cc2ccc(Cl)cc2)CC1)c1ccncc1	92.3 µM
O=C(NCCc1ccncc1)C1CCN(C(=O)c2cc3ccccc3n2Cc2ccc(Cl)cc2)CC1	49.9 µM
O=C(NCCn1ccnc1)C1CCN(C(=O)c2cc3ccccc3n2Cc2ccc(Cl)cc2)CC1	99.6 µM
CC(NC(=O)C1CCN(C(=O)c2cc3ccccc3n2Cc2ccc(Cl)cc2)CC1)c1ccncc1 (racemic)	90.1 µM

Tested on: Brain
Assay: Drug level in C57BL/6 mouse brain at 30 mg/kg, ip after 30 mins
Assay type: ADME, organism-based
Parameters: dose 30 mg/kg, route intraperitoneal
Conditions: in vivo, 0.5 h, BLD = below limit of detection
Summary of the method: as §2

SMILES	Drug uptake
C[C@@H](NC(=O)C1CCN(C(=O)c2cc3ccccc3n2Cc2ccc(Cl)cc2)CC1)c1ccccc1	BLD
O=C(NCCc1ccncc1)C1CCN(C(=O)c2cc3ccccc3n2Cc2ccc(Cl)cc2)CC1	BLD

Tested on: not listed separately
Assay: Cytotoxicity against human BE(2)-C cells assessed as cell viability at 25 uM after 24 hrs by MTT assay relative to control
Assay type: cell-based
Conditions: read-out: Activity

SMILES	viability at 24 h, 25 µM
O=C(NCCc1ccncc1)C1CCN(C(=O)c2cc3ccccc3n2Cc2ccccc2)CC1	79.4%
O=C(NCCc1ccncc1)C1CCN(C(=O)c2cc3ccncc3n2Cc2ccc(Cl)cc2)CC1	66.1%
O=C(NCCc1ccncc1)C1CCN(C(=O)c2nc3ccccc3n2Cc2ccc(Cl)cc2)CC1	69.7%
C[C@@H](NC(=O)C1CCN(C(=O)c2cc3ccccc3n2Cc2ccc(Cl)cc2)CC1)c1ccccc1	36.7%
C[C@@H](NC(=O)C1CCN(C(=O)c2cc3ccccc3n2Cc2ccc(Cl)cc2)CC1)c1ccncc1	65.5%
O=C(NCCc1ccncc1)C1CCN(C(=O)c2cc3ccccc3n2Cc2ccc(Cl)cc2)CC1	60.7%
O=C(NCCn1ccnc1)C1CCN(C(=O)c2cc3ccccc3n2Cc2ccc(Cl)cc2)CC1	70.3%
CC(NC(=O)C1CCN(C(=O)c2cc3ccccc3n2Cc2ccc(Cl)cc2)CC1)c1ccncc1 (racemic)	63.2%
NC(=O)c1ncn([C@@H]2O[C@H](CO)[C@@H](O)[C@H]2O)n1 [RIBAVIRIN]	32.6%

Tested on: not listed separately
Assay: Plasma concentration in C57BL/6 mouse at 30 mg/kg, ip after 30 mins
Assay type: ADME, organism-based
Parameters: dose 30 mg/kg, route intraperitoneal
Conditions: not given
Summary of the method: as §1

SMILES	concentration at 0.5 h
C[C@@H](NC(=O)C1CCN(C(=O)c2cc3ccccc3n2Cc2ccc(Cl)cc2)CC1)c1ccccc1	10 ng/mL
O=C(NCCc1ccncc1)C1CCN(C(=O)c2cc3ccccc3n2Cc2ccc(Cl)cc2)CC1	59 ng/mL

Tested on: Brain
Assay: Drug level in C57BL/6 mouse brain at 30 mg/kg, ip after 12 hrs
Assay type: ADME, organism-based
Parameters: dose 30 mg/kg, route intraperitoneal
Conditions: in vivo, BLD = below limit of detection
Summary of the method: as §2

SMILES	Drug uptake
C[C@@H](NC(=O)C1CCN(C(=O)c2cc3ccccc3n2Cc2ccc(Cl)cc2)CC1)c1ccccc1	BLD
O=C(NCCc1ccncc1)C1CCN(C(=O)c2cc3ccccc3n2Cc2ccc(Cl)cc2)CC1	BLD

Tested on: Fort Morgan virus
Assay: Antiviral activity against Fort Morgan virus infected in human BE(2)-C cells assessed as reduction of viral titer at 25 uM after 24 hrs by plaque reduction assay (reference value: 47.1 +/- 10.5 x 10^6 pfu/ml)
Assay type: functional
Conditions: not given

SMILES	Activity
O=C(NCCc1ccncc1)C1CCN(C(=O)c2cc3ccccc3n2Cc2ccccc2)CC1	6.8 ×10⁶ PFU/ml
O=C(NCCc1ccncc1)C1CCN(C(=O)c2cc3ccncc3n2Cc2ccc(Cl)cc2)CC1	69.4 ×10⁶ PFU/ml
O=C(NCCc1ccncc1)C1CCN(C(=O)c2nc3ccccc3n2Cc2ccc(Cl)cc2)CC1	16.4 ×10⁶ PFU/ml
C[C@@H](NC(=O)C1CCN(C(=O)c2cc3ccccc3n2Cc2ccc(Cl)cc2)CC1)c1ccccc1	39.3 ×10⁶ PFU/ml
C[C@@H](NC(=O)C1CCN(C(=O)c2cc3ccccc3n2Cc2ccc(Cl)cc2)CC1)c1ccncc1	6.4 ×10⁶ PFU/ml
O=C(NCCc1ccncc1)C1CCN(C(=O)c2cc3ccccc3n2Cc2ccc(Cl)cc2)CC1	4.9 ×10⁶ PFU/ml
O=C(NCCn1ccnc1)C1CCN(C(=O)c2cc3ccccc3n2Cc2ccc(Cl)cc2)CC1	15.8 ×10⁶ PFU/ml
CC(NC(=O)C1CCN(C(=O)c2cc3ccccc3n2Cc2ccc(Cl)cc2)CC1)c1ccncc1 (racemic)	3.7 ×10⁶ PFU/ml
NC(=O)c1ncn([C@@H]2O[C@H](CO)[C@@H](O)[C@H]2O)n1 [RIBAVIRIN]	53.5 ×10⁶ PFU/ml

Target: MDR1 (ABCB1, P-glycoprotein) (Homo sapiens, UniProt P08183)
Assay: Inhibition of human MDR1 expressed in MDCK2 cells assessed as increase of rhodamine 123 uptake at 30 uM up to 240 mins relative to control
Assay type: ADME, cell-based, MDCK-II
Conditions: MDCK2 cells expressing human MDR1, probe rhodamine 123
Summary of the method: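 Confluent MDR1-MDCKII cells (human Pgp-transfected) given fresh DMEM with 10 μM rhodamine 123, plus vehicle, tariquidar (5 μM) or compound (30 μM). Uptake at 37°C from 1 to 240 min, stopped by ice-cold PBS washes. Fluorescence read at ex 525/em 560-640 nm. Result expressed as % of same-day tariquidar effect, (Cav−Cveh)*100/(Ctar−Cveh). Triplicates on ≥3 occasions.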

Sequence of MDR1 (ABCB1, P-glycoprotein) (P08183 whole entry): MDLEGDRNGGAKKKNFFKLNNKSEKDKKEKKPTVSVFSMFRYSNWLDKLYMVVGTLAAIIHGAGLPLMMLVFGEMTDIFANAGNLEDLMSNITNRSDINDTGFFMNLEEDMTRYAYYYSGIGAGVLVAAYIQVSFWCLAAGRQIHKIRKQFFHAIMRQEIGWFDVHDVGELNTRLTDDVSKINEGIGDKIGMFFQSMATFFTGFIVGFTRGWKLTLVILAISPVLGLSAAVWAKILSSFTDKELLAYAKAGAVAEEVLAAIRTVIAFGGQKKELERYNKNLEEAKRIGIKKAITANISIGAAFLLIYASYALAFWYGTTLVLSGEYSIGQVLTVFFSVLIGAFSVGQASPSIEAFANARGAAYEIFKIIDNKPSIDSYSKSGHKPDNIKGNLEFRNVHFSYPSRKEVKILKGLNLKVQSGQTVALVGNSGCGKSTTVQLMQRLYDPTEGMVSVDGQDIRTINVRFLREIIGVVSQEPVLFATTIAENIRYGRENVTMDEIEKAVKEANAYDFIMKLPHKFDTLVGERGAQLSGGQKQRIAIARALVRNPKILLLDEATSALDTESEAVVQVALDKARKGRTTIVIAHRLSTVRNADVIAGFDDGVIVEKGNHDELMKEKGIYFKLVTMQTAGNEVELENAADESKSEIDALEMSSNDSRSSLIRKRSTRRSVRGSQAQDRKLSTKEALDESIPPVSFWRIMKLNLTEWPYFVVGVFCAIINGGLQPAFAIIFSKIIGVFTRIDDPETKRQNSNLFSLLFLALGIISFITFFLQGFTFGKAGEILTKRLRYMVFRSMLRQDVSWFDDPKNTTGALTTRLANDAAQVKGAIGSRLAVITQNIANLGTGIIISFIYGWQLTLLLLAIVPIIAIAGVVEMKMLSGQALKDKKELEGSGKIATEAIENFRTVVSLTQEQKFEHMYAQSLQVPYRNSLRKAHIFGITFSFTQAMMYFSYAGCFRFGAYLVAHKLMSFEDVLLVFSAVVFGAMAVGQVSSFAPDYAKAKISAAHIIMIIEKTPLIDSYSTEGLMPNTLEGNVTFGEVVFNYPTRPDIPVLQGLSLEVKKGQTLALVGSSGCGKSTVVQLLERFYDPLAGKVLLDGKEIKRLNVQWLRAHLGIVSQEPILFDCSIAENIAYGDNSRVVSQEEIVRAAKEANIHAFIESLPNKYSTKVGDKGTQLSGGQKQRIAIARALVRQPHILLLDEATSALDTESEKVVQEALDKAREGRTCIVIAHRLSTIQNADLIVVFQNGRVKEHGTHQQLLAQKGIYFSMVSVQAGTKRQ

SMILES	inhibition at 4 h, 30 µM
O=C(NCc1ccncc1)C1CCN(C(=O)c2cc3ccccc3n2Cc2ccc(Cl)cc2)CC1	25.9%
O=C(NCCc1ccncc1)C1CCN(C(=O)c2cc3ccccc3n2Cc2ccccc2)CC1	11.7%
O=C(NCCc1ccncc1)C1CCN(C(=O)c2cc3ccncc3n2Cc2ccc(Cl)cc2)CC1	1.2%
O=C(NCCc1ccncc1)C1CCN(C(=O)c2nc3ccccc3n2Cc2ccc(Cl)cc2)CC1	6.9%
C[C@@H](NC(=O)C1CCN(C(=O)c2cc3ccccc3n2Cc2ccc(Cl)cc2)CC1)c1ccccc1	24.4%
C[C@@H](NC(=O)C1CCN(C(=O)c2cc3ccccc3n2Cc2ccc(Cl)cc2)CC1)c1ccncc1	35.9%
O=C(NCCc1ccncc1)C1CCN(C(=O)c2cc3ccccc3n2Cc2ccc(Cl)cc2)CC1	30.9%
O=C(NCCn1ccnc1)C1CCN(C(=O)c2cc3ccccc3n2Cc2ccc(Cl)cc2)CC1	15.1%
CC(NC(=O)C1CCN(C(=O)c2cc3ccccc3n2Cc2ccc(Cl)cc2)CC1)c1ccncc1 (racemic)	43.1%

Tested on: not listed separately
Assay: Kinetic solubility of the compound
Assay type: physicochemical
Conditions: not given

SMILES	Kinetic_solubility
O=C(NCc1ccncc1)C1CCN(C(=O)c2cc3ccccc3n2Cc2ccc(Cl)cc2)CC1	31 µM
O=C(NCCc1ccncc1)C1CCN(C(=O)NCCc2ccc(Cl)cc2)CC1	250 µM
O=C(NCCc1ccncc1)C1CCN(C(=O)c2cc3ccccc3n2Cc2ccccc2)CC1	31 µM
O=C(NCCc1ccncc1)C1CCN(C(=O)c2cc3ccncc3n2Cc2ccc(Cl)cc2)CC1	125 µM
O=C(NCCc1ccncc1)C1CCN(C(=O)c2nc3ccccc3n2Cc2ccc(Cl)cc2)CC1	63 µM
C[C@@H](NC(=O)C1CCN(C(=O)c2cc3ccccc3n2Cc2ccc(Cl)cc2)CC1)c1ccccc1	8 µM
O=C(NCCc1ccncc1)C1CCN(C(=O)c2cc3ccccc3n2Cc2ccc(Cl)cc2)CC1	31 µM
O=C(NCCn1ccnc1)C1CCN(C(=O)c2cc3ccccc3n2Cc2ccc(Cl)cc2)CC1	31 µM
CC(NC(=O)C1CCN(C(=O)c2cc3ccccc3n2Cc2ccc(Cl)cc2)CC1)c1ccncc1 (racemic)	31 µM

Tested on: Plasma
Assay: (§3) Plasma concentration in C57BL/6 mouse at 30 mg/kg, ip after 12 hrs
Assay type: ADME, organism-based
Parameters: dose 30 mg/kg, route intraperitoneal
Conditions: mouse, in vivo, 12 h, BLD = below limit of detection
Summary of the method: as §1

SMILES	Cp
C[C@@H](NC(=O)C1CCN(C(=O)c2cc3ccccc3n2Cc2ccc(Cl)cc2)CC1)c1ccccc1	BLD

Tested on: not listed separately
Assay: as §3
Assay type: ADME, organism-based
Parameters: dose 30 mg/kg, route intraperitoneal
Conditions: C57BL/6, mouse, plasma
Summary of the method: as §1

SMILES	concentration at 12 h
O=C(NCCc1ccncc1)C1CCN(C(=O)c2cc3ccccc3n2Cc2ccc(Cl)cc2)CC1	23 ng/mL
